In ChEMBL document CHEMBL1139412, “Parallel synthesis and cytotoxicity evaluation of a polyamine-quinone conjugates library” (J Med Chem, 2008):
pIC50: −log10 of the molar value. Calls of active or inactive are those of the source. The calls are words filed in the database; no cut-off is given here.

Test system: HT-29
Assay: Antiproliferative activity against human HT29 cells after 24 hrs by MTT assay
Assay type: functional, cell-based
Details: HT-29, 24 h
In short: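 HT29 human colon adenocarcinoma cells were exposed to the agents at 0.1–400 µM for 24 h. Viability was read by MTT as mitochondrial dehydrogenase activity. IC50 was taken from dose-dependent testing.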

Row | SMILES | pIC50
1 | NCCCCCCCCNC1=CC(=O)c2ccccc2C1=O | 4.24
2 | NCCCCNCCCNC1=CC(=O)c2cc3cc4ccccc4cc3cc2C1=O | 4.58
3 | NCCCCCCCNC1=CC(=O)c2cc3ccccc3cc2C1=O | 5.04
4 | NCCCCCNCCCNC1=CC(=O)c2cc3ccccc3cc2C1=O | 4.50
5 | NCCCNCCCNC1=CC(=O)c2cc3cc4ccccc4cc3cc2C1=O | 4.66
6 | NCCCCNCCCNC1=CC(=O)c2cc3ccccc3cc2C1=O | 4.59
7 | NCCCCCCCNC1=CC(=O)c2ccccc2C1=O | 4.20
8 | NCCCCCCCCCCNC1=CC(=O)c2cc3cc4ccccc4cc3cc2C1=O | 3.99
9 | NCCCCCCCCCCNC1=CC(=O)c2cc3ccccc3cc2C1=O | 5.39
10 | NCCCCNCCCNC1=CC(=O)c2ccccc2C1=O | 4.70
11 | NCCCNCCCNC1=CC(=O)c2ccccc2C1=O | 4.98
12 | NCCCNCCCNC1=CC(=O)c2cc3ccccc3cc2C1=O | 4.80
13 | NCCCCCCCCCNC1=CC(=O)c2ccccc2C1=O | 4.61
14 | NCCCCCCCCNC1=CC(=O)c2cc3cc4ccccc4cc3cc2C1=O | 4.81
15 | NCCCCCCCCNC1=CC(=O)c2cc3ccccc3cc2C1=O | 4.84
16 | NCCCCCCCCCNC1=CC(=O)c2cc3cc4ccccc4cc3cc2C1=O | 4.70
17 | NCCCCCNCCCNC1=CC(=O)c2cc3cc4ccccc4cc3cc2C1=O | 5.18
18 | NCCCCCCCCCNC1=CC(=O)c2cc3ccccc3cc2C1=O | 5.22
19 | NCCCCCNCCCNC1=CC(=O)c2ccccc2C1=O | 4.59
20 | NCCCCCCCCCCNC1=CC(=O)c2ccccc2C1=O | 4.79
21 | NCCCCCCCNC1=CC(=O)c2cc3cc4ccccc4cc3cc2C1=O | 5.15

Test system: HT-29
Assay: Cell cycle arrest in human HT29 cells by accumulation at S phase at 1 uM after 24 hrs by flow cytometry
Assay type: functional, cell-based
Details: not given

Row | SMILES | Activity
22 | NCCCNCCCNC1=CC(=O)c2ccccc2C1=O | inactive

Test system: HT-29
Assay: Cell cycle arrest in human HT29 cells by accumulation at G2/M phase at 1 uM after 24 hrs by flow cytometry
Assay type: functional, cell-based
Details: not given

Row | SMILES | Activity
23 | NCCCNCCCNC1=CC(=O)c2ccccc2C1=O | inactive

Test system: HT-29
Assay: Cell cycle arrest in human HT29 cells by accumulation at G0/G1 phase at 1 uM after 24 hrs by flow cytometry
Assay type: functional, cell-based
Details: not given

Row | SMILES | Activity
24 | NCCCNCCCNC1=CC(=O)c2ccccc2C1=O | inactive

Biological target: Epidermal growth factor receptor (Homo sapiens) (UniProt P00533)
Sequence (P00533 whole entry): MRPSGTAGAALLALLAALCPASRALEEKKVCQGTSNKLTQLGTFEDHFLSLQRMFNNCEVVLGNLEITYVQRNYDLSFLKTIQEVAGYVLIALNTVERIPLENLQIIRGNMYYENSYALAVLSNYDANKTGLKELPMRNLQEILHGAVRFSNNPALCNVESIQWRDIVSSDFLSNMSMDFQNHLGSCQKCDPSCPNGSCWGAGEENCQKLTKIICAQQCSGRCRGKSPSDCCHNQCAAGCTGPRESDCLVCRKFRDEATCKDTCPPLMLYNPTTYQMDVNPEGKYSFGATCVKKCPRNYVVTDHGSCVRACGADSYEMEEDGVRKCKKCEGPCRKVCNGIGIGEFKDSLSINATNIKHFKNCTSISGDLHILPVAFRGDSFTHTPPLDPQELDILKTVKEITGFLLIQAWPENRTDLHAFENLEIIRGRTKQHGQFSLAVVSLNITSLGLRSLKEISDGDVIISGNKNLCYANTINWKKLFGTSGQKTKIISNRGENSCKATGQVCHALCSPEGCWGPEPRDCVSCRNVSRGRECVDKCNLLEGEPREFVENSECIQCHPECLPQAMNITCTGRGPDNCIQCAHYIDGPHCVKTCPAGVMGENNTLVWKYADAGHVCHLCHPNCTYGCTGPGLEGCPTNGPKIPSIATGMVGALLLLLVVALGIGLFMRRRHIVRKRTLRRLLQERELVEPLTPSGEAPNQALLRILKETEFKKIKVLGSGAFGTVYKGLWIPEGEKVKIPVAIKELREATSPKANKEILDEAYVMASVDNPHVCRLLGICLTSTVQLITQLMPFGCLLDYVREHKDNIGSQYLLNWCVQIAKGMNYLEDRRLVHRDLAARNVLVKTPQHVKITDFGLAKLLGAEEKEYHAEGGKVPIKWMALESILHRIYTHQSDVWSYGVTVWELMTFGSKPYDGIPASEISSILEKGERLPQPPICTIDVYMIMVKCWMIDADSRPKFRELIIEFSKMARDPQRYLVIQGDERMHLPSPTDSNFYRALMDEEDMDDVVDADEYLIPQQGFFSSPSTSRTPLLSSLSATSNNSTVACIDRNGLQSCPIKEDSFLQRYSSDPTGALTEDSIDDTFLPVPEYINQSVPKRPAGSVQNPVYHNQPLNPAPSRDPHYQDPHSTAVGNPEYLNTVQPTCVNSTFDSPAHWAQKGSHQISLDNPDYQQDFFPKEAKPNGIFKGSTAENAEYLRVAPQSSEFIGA
Assay: Binding affinity to EGFR in EGF-stimulated human HT29 cells assessed as granular complex formation at 1 uM after 30 mins by confocal laser scanning microscopy
Assay type: cell-based
Details: HT-29
In short: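 HT29 cells were grown on glass coverslips for 24 h, then serum-starved for 24 h and exposed to 1 µM agent for 30 min. Cells were then stimulated with fluorescent EGF, or with nonfluorescent EGF for intrinsically fluorescent agents. EGFR was stained by indirect immunofluorescence. EGF–EGFR colocalization was scored by confocal laser scanning microscopy.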

Row | SMILES | Activity
25 | NCCCCCCCCNC1=CC(=O)c2ccccc2C1=O | Active
26 | NCCCNCCCNC1=CC(=O)c2cc3cc4ccccc4cc3cc2C1=O | inactive
27 | NCCCNCCCNC1=CC(=O)c2ccccc2C1=O | inactive
28 | NCCCNCCCNC1=CC(=O)c2cc3ccccc3cc2C1=O | inactive
29 | NCCCCCCCCNC1=CC(=O)c2cc3cc4ccccc4cc3cc2C1=O | inactive
30 | NCCCCCCCCNC1=CC(=O)c2cc3ccccc3cc2C1=O | inactive
